Yeast lifespan up: yeast lifespan extension. inhibition of the nicotinamide effect, % at 10 µM. S. cerevisiae growth with nicotinamide, OD615; deaD strain in restrictive glucose medium. AID 775. 130,000 tested, 0.68% active;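 active means inhibition above a set limit, placed 3 SD over the median of all compounds, cut at about 26% in these data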;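 further: 0% = nicotinamide-treated wells and 100% = cells grown without nicotinamide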
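Assay system: engineered S. cerevisiae DeaD replicative-lifespan strain, galactose-grown log-phase cells; medium: restrictive CSMM-D dextrose medium; also added: nicotinamide, 1.5 mM, co-present with compound; schedule: 48 h compound exposure at 30 °C, humidified; detection: absorbance at 615 nm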
PTEN del growth: suppresses growth of cells with PTEN deletion; HCT116 PTEN-null viability, CellTiter-Glo, 60 h; stronger effect = lower value; viability, % at 10 µM; 140,000 tested, 1.2% active;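 active means viability at or below a set limit, 4 SD under the median of all tested compounds, cut at about 3.7% in these data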;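 further: PTEN knockout HCT116 line with beta catenin targeted HCT116 as companion control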
sdo1 growth: compounds rescuing growth of sdo1-depleted yeast, bone marrow failure model. S. cerevisiae sdo1-depleted JHY4D growth rescue, OD600 30 h; stronger effect = higher value; pdr5 snq2 efflux-pump mutant strain. z-score at 10 µM. 140,000 tested, 0.21% active. AID 817;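 active means z-score above 3 at both the 24 hr and the 30 hr optical density reads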;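 further: z-score against mean and SD of all compound wells on the same plate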
BB579 growth dn: yeast BB579 growth reduction in restrictive medium; S. cerevisiae BB579 growth, OD615, 48 h; AID 804; inhibition, % at 10 µM; 140,000 tested, 0.51% active;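 active means inhibition above a set limit, 3 SD over the mean compound inhibition, cut at about 44% in these data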
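controls = amphotericin B 10 µg/mL, positive | assay system = DeaD yeast strain BB579 | schedule = 48 h compound exposure at 30 °C after 4 h preincubation | detection = OD615 turbidity measurement | medium = restrictive CSMM-D medium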
HCT116 bCat-KO: beta-catenin-lacking colon tumor cell growth suppression; HCT116 beta-catenin knockout viability, CellTiter-Glo, 60 h; stronger effect = lower value; 140,000 tested, 1.5% active; viability, % at 10 µM;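 active means viability at or under a set limit, the compound median less 4 SD, cut at about 6% in these data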;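 further: 0% = Hyamine 1622 control at 20 µM and 100% = untreated cell control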
* hit, by the source's call; . = not tested or not shown. Most compounds without a hit are left out; they make up all but 2.8% or so of the library.

SMILES	Yeast lifespan up	PTEN del growth	sdo1 growth	BB579 growth dn	HCT116 bCat-KO
CCOc1ccc(-c2nnc(SCC(=O)Nc3ccc4c(c3)c3ccccc3n4CC)n2N)cc1	-16	5	-0.62	-27	3.9*
COc1cc(NCCCCCCCN)c2ncccc2c1	.	2.3*	0.82	-30	1.7*
COc1ccc(C(C)NC(=O)c2ccccc2)cc1 (stereo not drawn)	84*	105	-0.18	-63	102
CN1C(=O)C2(N=c3ccccc3=N2)c2ccccc21	-35	42	-1	57*	32
O=C(CN1CCCc2ccccc21)N/N=C/c1c(O)ccc2ccccc12	1	9	0.45	-4	8
CCOC(=O)c1nnc(-c2cccs2)nc1NC(C)C	-9	98	-1.5	-10	98
O=C(c1cc2c(ccc3ccccc32)oc1=O)N1CCCC1	-2	95	1.4	-24	96
COc1cccc(/C=N/Nc2nc(Nc3ccccc3)nc(-n3nc(C)cc3C)n2)c1O	-9	2.0*	-3.2	-36	2.8*
CC1CC(C)(C)CC2(C1)NC(=S)N(c1ccccc1)N2 (stereo not drawn)	-2	101	-1.9	-48	102
c1cc2c(cc1C1CCCCC1)c1c3n2CCN=C3CCC1	.	10	-2.5	24	2.1*
Cc1ccc(O)c(C=Nc2cc(C)ccc2O)c1	-5	67	1.3	-41	62
O=[N+]([O-])c1cc(S(=O)(=O)C(F)(F)F)ccc1Sc1nc2ccccc2[nH]1	39*	1.3*	-2.7	-54	1.5*
O=P(CO)(Cc1ccccc1)Cc1ccccc1	55*	97	-0.37	-23	97
S=C(NCCc1ccccc1)Nc1ccc(Br)cc1	3	55	-1.9	-11	66
O=C(NCCc1ccccc1F)C1CCCN1S(=O)(=O)c1ccc2ccccc2c1 (stereo not drawn)	.	94	-1.6	-23	93
COc1cccc(Nc2nc(NCC3CCCO3)c3ccccc3n2)c1 (stereo not drawn)	-14	1.2*	-1.8	-49	1.3*
Cc1ccc(N2NC(=O)/C(=C\c3cc4c(cc3[N+](=O)[O-])OCO4)C2=O)cc1C	49*	44	-0.15	-46	39
CC(C)CC(=O)/C(=C\c1ccc(Cl)cc1Cl)n1cncn1	-3	1.3*	-2	61*	1.6*
O=S1(=O)C=C(Sc2nc3ccccc3s2)c2ccccc21	69*	1.2*	-2.5	-11	1.9*
CC1CCN(c2nncc3ccccc23)CC1	30*	98	-0.2	-23	97
CCCSc1cc(NCCOC(=O)CCC)c([N+](=O)[O-])c2nonc12	28*	21	-1.1	2	21
CCN1CCN(c2cc(-c3ccccc3)nc3cc(-c4cccc(F)c4)nn23)CC1	.	1.4*	-2.4	-66	1.2*
Cc1nn(Cc2cccc(F)c2)c(C)c1NC(=O)c1c(Cl)cnn1C	-3	88	0.31	-12	95
C=CCOc1ccc(/C(O)=C2/C(=O)C(=O)N(CCCn3ccnc3)C2c2cccs2)cc1 (stereo not drawn)	-14	91	-0.01	-22	95
CCS(=O)(=O)N1CCC(c2nc(-c3ccc(C(F)(F)F)cc3)no2)CC1	-7	73	-0.08	-18	64
SMILES	Yeast lifespan up	PTEN del growth	sdo1 growth	BB579 growth dn	HCT116 bCat-KO
Cc1cc2c(N=O)c(NO)ccc2[nH]1	-24	5	1.4	-38	4.7*
Cc1ccc(Cn2ccc(NC(=O)c3nn(C)cc3[N+](=O)[O-])n2)cc1	4	2.6*	0.73	-42	5.0*
CCOC(=O)c1c(C)sc2c1N(C(=O)CCl)c1cc(Cl)ccc1S2	5	2.2*	-0.83	-30	2.3*
O=C1N(CC(=O)N2CCc3ccccc32)CCN1Cc1ccccc1Cl	-10	85	-0.51	-41	91
CC(C)NS(=O)(=O)c1ccc(OCC(=O)Nc2ccc(F)cc2F)cc1	49*	.	-0.53	-40	99
N#CC(C#N)=C1C=CC=CN1/C(=C\c1ccco1)C(=O)c1ccccc1	1	1.8*	-0.88	23	1.9*
O=C(Oc1c(Cl)cc(Cl)c2cccnc12)c1cccs1	.	12	-2	99*	12
COc1ccc(C(C)=O)cc1CSc1nc2ccccc2c(=O)n1-c1ccccc1	2	46	-0.74	-38	66
Cc1cc(C)c2cc(CN(CCN3CCCC3)C(=O)Nc3ccc(F)cc3)c(=O)[nH]c2c1	-16	39	-1.5	-33	25
COc1cc(/C=C(/C#N)c2nc3ccccc3[nH]2)ccc1OCC(=O)Nc1ccccc1C	-8	19	0.78	-34	26
O=C(NC1CCCCCC1)c1c(O)c2ccccc2[nH]c1=O	53	87	0.44	-17	81
O=C1c2ccccc2C(=O)N1SC1CCCCC1	6	82	-1.9	-16	81
O=C(COc1ccccc1)Nc1cccc(-c2nc3cc4ccccc4cc3[nH]2)c1	-13	1.1*	-2.4	-92	1.7*
O=C(OC1CCN(c2ncc(C(F)(F)F)cc2Cl)CC1)c1ccccc1	-5	73	1.4	-58	58
O=C(/C=C/Nc1ccc(Cc2ccc(N/C=C/C(=O)C(F)(F)F)cc2)cc1)C(F)(F)F	3	93	-0.5	-26	98
O=C(NCc1cccnc1)c1ccc(COc2cccc3ccccc23)o1	-20	64	-1.5	-38	74
CCCC(=O)OCCNc1cc(SCc2ccco2)c2nonc2c1[N+](=O)[O-]	2	14	-0.58	-2	2.7*
Cc1nn(-c2ccccc2)c(Cl)c1CN(C(=O)CCl)c1cccc2ccccc12	22	1.4*	-1	-57	1.8*
c1ccc2c(c1)CCN(c1ncnc3c1[nH]c1ccccc13)C2	-27	15	-2.8	-54	8
COC(=O)Cc1ccc2sc(-c3ccccc3)nc2c1	-5	83	-1.3	-11	76
O=C(/C=C/c1cn(CC(O)CN2CCCCC2)c2ccccc12)c1cccs1 (stereo not drawn)	0	5	0.02	-28	2.7*
CC/C(C)=N/Nc1cccc([N+](=O)[O-])c1	-9	98	-2.2	98*	99
O=C(Nc1c(C(=O)c2ccccc2)oc2ccccc12)c1cc(-c2ccccc2O)n[nH]1	3	1.8*	-0.68	-20	1.9*
Cc1ccc(C)c(C(=O)CN2C(=O)c3ccccc3S2(=O)=O)c1	-3	89	0.94	-31	92
O=c1cc(C(Cl)(Cl)Cl)oc2c1ccc1ccccc12	1	2.6*	-1.8	-68	2.5*
Oc1[nH]c2ccccc2c1N=Nc1ccc(F)cc1	-8	79	-0.03	-42	81

From PubChem
